# According to ChEMBL document CHEMBL1782042, “Efficient microwave-assisted synthesis and antitumor activity of novel 4,4'-methylenebis[2-(3-aryl-4,5-dihydro-1H-pyrazol-5-yl)phenols]” (Eur J Med Chem, 2011):
# What was measured:
# NCI-H23 = test: Anticancer activity against human NCI-H23 cells after 48 hrs by sulforhodamine B assay; type: functional; details: NCI-H23, 48 h
# Summary of the method: (§1)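 NCI 60-cell-line in vitro screen, second stage: five concentration levels (100, 10, 1.0, 0.1 and 0.01 μM) with 48 h continuous drug exposure. Cell growth was estimated by sulforhodamine B protein staining. GI50 is the drug concentration that gives a 50% reduction in net protein increase relative to control cells over the incubation.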
# LOX IMVI [1] = test: Anticancer activity against human LOXIMVI cells after 48 hrs by sulforhodamine B assay; type: functional; summary of the method: as §1
# SK-MEL-2 = test: Cytotoxicity against human SK-MEL-2 cells; type: cell-based
# Summary of the method: (§2)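 NCI 60 human tumour cell line screen, second stage at five concentrations (100, 10, 1.0, 0.1 and 0.01 μM). Continuous drug exposure for 48 h, with cell growth estimated by sulforhodamine B protein staining. GI50 is the drug concentration giving a 50% reduction in net protein increase relative to control cells over the incubation.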
# SNB-75 = test: Anticancer activity against human SNB75 cells after 48 hrs by sulforhodamine B assay; type: functional; details: SNB-75, 48 h
# Summary of the method: (§3)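 NCI 60-cell-line screen, second stage. Five concentration levels (100, 10, 1.0, 0.1 and 0.01 μM), 48 h continuous drug exposure. Cell growth was estimated by sulforhodamine B protein staining. GI50 is the concentration giving a 50% reduction in net protein increase relative to control cells over the drug incubation. Compounds entered this stage after an earlier single-dose screen.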
# U-251 = test: Cytotoxicity against human U251 cells; type: cell-based
# Summary of the method: (§4)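 NCI 60 human tumour cell line screen; five concentration levels (100, 10, 1.0, 0.1 and 0.01 μM), 48 h continuous drug exposure. Cell growth estimated by sulforhodamine B (SRB) protein staining. GI50 taken as the drug concentration giving a 50% reduction in net protein increase relative to control cells over the incubation.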
# SN12C [2] = test: Anticancer activity against human SN12C cells after 48 hrs by sulforhodamine B assay; type: functional; summary of the method: as §1
# NCI-H522 = test: Anticancer activity against human NCI-H522 cells after 48 hrs by sulforhodamine B assay; type: functional; details: NCI-H522, 48 h; summary of the method: as §1
# SW-620 [3] = test: Cytotoxicity against human SW620 cells; type: cell-based; summary of the method: as §4
# LOX IMVI [4] = test: Cytotoxicity against human LOXIMVI cells; type: cell-based; summary of the method: as §2
# HOP-62 = test: Anticancer activity against human HOP62 cells after 48 hrs by sulforhodamine B assay; type: functional; details: HOP-62, 48 h; summary of the method: as §1
# MDA-MB-468 = test: Anticancer activity against human MDA-MB-468 cells after 48 hrs by sulforhodamine B assay; type: functional; details: MDA-MB-468, 48 h; summary of the method: as §1
# MCF7 = test: Cytotoxicity against human MCF7 cells; type: cell-based; summary of the method: as §2
# HOP-92 = test: Anticancer activity against human HOP92 cells after 48 hrs by sulforhodamine B assay; type: functional; details: HOP-92, 48 h; summary of the method: as §1
# 786-0 = test: Anticancer activity against human 786-0 cells after 48 hrs by sulforhodamine B assay; type: functional; details: 786-0, 48 h; summary of the method: as §1
# K562 = test: Anticancer activity against human K562 cells after 48 hrs by sulforhodamine B assay; type: functional; details: K562, 48 h; summary of the method: as §1
# Hs-578T [5] = test: Cytotoxicity against human Hs578T cells; type: cell-based; summary of the method: as §2
# MDA-MB-435 = test: Anticancer activity against human MDA-MB-435 cells after 48 hrs by sulforhodamine B assay; type: functional; details: MDA-MB-435, 48 h; summary of the method: as §1
# SW-620 [6] = test: Anticancer activity against human SW620 cells after 48 hrs by sulforhodamine B assay; type: functional; details: SW-620, 48 h; summary of the method: as §3
# SN12C [7] = test: Cytotoxicity against human SN12C cells; type: cell-based; summary of the method: as §4
# ACHN = test: Cytotoxicity against human ACHN cells; type: cell-based; summary of the method: as §2
# Hs-578T [8] = test: Anticancer activity against human Hs578T cells after 48 hrs by sulforhodamine B assay; type: functional; summary of the method: as §1
# NCI-H460 = test: Anticancer activity against human NCI-H460 cells after 48 hrs by sulforhodamine B assay; type: functional; details: NCI-H460, 48 h; summary of the method: as §1
# SNB-19 = test: Anticancer activity against human SNB19 cells after 48 hrs by sulforhodamine B assay; type: functional; details: SNB-19, 48 h; summary of the method: as §1
# HCT-15 [9] = test: Cytotoxicity against human HCT15 cells; type: cell-based; summary of the method: as §2
# HCT-15 [10] = test: Anticancer activity against human HCT15 cells after 48 hrs by sulforhodamine B assay; type: functional; details: HCT-15, 48 h; summary of the method: as §1
# T47D [11] = test: Anticancer activity against human T47D cells after 48 hrs by sulforhodamine B assay; type: functional; summary of the method: as §3
# HCT-116 = test: Anticancer activity against human HCT116 cells after 48 hrs by sulforhodamine B assay; type: functional; details: HCT-116, 48 h; summary of the method: as §1
# OVCAR-8 = test: Cytotoxicity against human OVCAR8 cells; type: cell-based; summary of the method: as §2
# T47D [12] = test: Cytotoxicity against human T47D cells; type: cell-based; summary of the method: as §4
# OVCAR-4 = test: Cytotoxicity against human OVCAR4 cells; type: cell-based; summary of the method: as §2
# CCRF-CEM = test: Anticancer activity against human CCRF-CEM cells after 48 hrs by sulforhodamine B assay; type: functional; summary of the method: as §1
# A549 = test: Cytotoxicity against human A549 cells; type: cell-based; summary of the method: as §2
# SK-MEL-5 = test: Cytotoxicity against human SK-MEL-5 cells; type: cell-based; summary of the method: as §2
structure (smiles),measurement,setting,value
Cc1ccc(C2=NNC(c3cc(Cc4ccc(O)c(C5CC(c6ccc(C)cc6)=NN5)c4)ccc3O)C2)cc1 (stereo not drawn),GI50,NCI-H23,5.3 µM
same,GI50,LOX IMVI [1],7.38 µM
same,LC50,SK-MEL-2,> 100 µM
same,GI50,SNB-75,4.98 µM
same,LC50,U-251,> 100 µM
same,GI50,SN12C [2],8.84 µM
same,GI50,NCI-H522,3.64 µM
same,LC50,SW-620 [3],> 100 µM
same,LC50,LOX IMVI [4],> 100 µM
same,GI50,HOP-62,8.64 µM
same,GI50,MDA-MB-468,2.97 µM
same,LC50,MCF7,71.8 µM
same,GI50,HOP-92,8.28 µM
same,GI50,786-0,8.39 µM
same,GI50,K562,7.73 µM
same,LC50,Hs-578T [5],> 100 µM
same,GI50,MDA-MB-435,8.52 µM
same,GI50,SW-620 [6],7.96 µM
same,LC50,SN12C [7],> 100 µM
same,LC50,ACHN,> 100 µM
same,GI50,Hs-578T [8],5.58 µM
same,GI50,NCI-H460,4.88 µM
same,GI50,SNB-19,6.89 µM
same,LC50,HCT-15 [9],> 100 µM
same,GI50,HCT-15 [10],3.64 µM
same,GI50,T47D [11],4.61 µM
same,GI50,HCT-116,4.11 µM
same,LC50,OVCAR-8,> 100 µM
same,LC50,T47D [12],> 100 µM
same,LC50,OVCAR-4,> 100 µM
same,GI50,CCRF-CEM,3.85 µM
same,LC50,A549,> 100 µM
same,LC50,SK-MEL-5,31.7 µM
